Results: ChEMBL document CHEMBL1141286, “Benzochromenones from the marine crinoid Comantheria rotula inhibit hypoxia-inducible factor-1 (HIF-1) in cell-based reporter assays and differentially suppress the growth of certain tumor cell lines” (J Nat Prod, 2007)

How the values were obtained:
SF-268 = assay: Growth inhibition of human SF268 cells; assay type: functional
RPMI-8226 = assay: Growth inhibition of human RPMI8226 cells; assay type: functional
[1] = DPPH radical scavenging activity relative to Trolox; assay type: functional; set-up: concentration or dose not given beside the values
Procedure, shortened: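 Compounds were made up as DMSO stocks and diluted in isopropanol to a final 10 μM. Each was mixed with DPPH in isopropanol at 10 μM or 30 μM DPPH, and absorbance was read at 515 nm. Scavenging was calculated as [1 − OD515(compound)/OD515(control)] × 100, then expressed as a percentage of Trolox activity. One experiment was run in triplicate.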

OVCAR-8 = assay: Growth inhibition of human OVACAR8 cells; assay type: functional
[2] = Inhibition of 1,10-phenanthroline-induced HIF1 activation in PC3 cells by TK-luciferase assay; assay type: cell-based; conditions: Homo sapiens, PC-3
Procedure, shortened: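 HIF-1 reporter (pHRE-TK-Luc) assays in transfected PC-3 or T47D cells; HIF-1 induced by hypoxia or by the hypoxia mimetic 1,10-phenanthroline (10 μM); compounds at half-log concentrations; luciferase activity measured; IC50 from experiments in triplicate.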

OVCAR-4 = assay: Growth inhibition of human OVACAR4 cells; assay type: functional
NCI/ADR-RES = assay: Growth inhibition of human NCI/ADR-RES cells; assay type: functional
SW-620 = assay: Growth inhibition of human SW620 cells; assay type: functional
A549 = assay: Growth inhibition of human A549 cells; assay type: functional
HL-60 = assay: Growth inhibition of human HL60 cells; assay type: functional
IGROV-1 = assay: Growth inhibition of human IGROV1 cells; assay type: functional
MOLT-4 = assay: Growth inhibition of human MOLT4 cells; assay type: functional; conditions: read-out: Log LC50 (the source's name) (converted)
SF-539 = assay: Growth inhibition of human SF539 cells; assay type: functional
UACC-62 = assay: Growth inhibition of human UACC62 cells; assay type: functional
NCI-H460 = assay: Growth inhibition of human NCI-H460 cells; assay type: functional
OVCAR-5 = assay: Growth inhibition of human OVACAR5 cells; assay type: functional
[3] = Growth inhibition of human OVACAR3 cells; assay type: functional
NCI-H23 = assay: Growth inhibition of human NCI-H23 cells; assay type: functional
LOX IMVI = assay: Growth inhibition of human LOXIMVI cells; assay type: functional
MDA-MB-435 = assay: Growth inhibition of human MDA-MB-435 cells; assay type: functional
[4] = Inhibition of luciferase at 30 uM
Procedure, shortened: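 Purified recombinant firefly luciferase (QuantiLum, 46.8 μg mL−1) mixed with compound in passive lysis buffer containing BSA (1 mg mL−1); equal volume of luciferase substrate added, light output read; percentage inhibition relative to DMSO control; concentration-response curves up to 30 μM.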

TK-10 = assay: Growth inhibition of human TK10 cells; assay type: functional
U-251 = assay: Growth inhibition of human U251 cells; assay type: functional
[5] = read-out: Log LC50 (the source's name) (converted)

## CCCc1cc(=O)c2c(O)c3c(OC)cc(O)cc3cc2o1
SF-268
  GI50: 20.4 µM
  LC50: > 100 µM
SF-268; read-out: Log TGI (converted)
  TGI: 58.9 µM
RPMI-8226
  GI50: 14.5 µM
RPMI-8226; [5]
  CC50: > 100 µM
RPMI-8226; read-out: Log TGI (converted)
  TGI: 43.7 µM
[1]
  Activity: 40%
OVCAR-8
  GI50: 28.8 µM
  LC50: > 100 µM
OVCAR-8; read-out: Log TGI (converted)
  TGI: > 100 µM
[2]
  IC50: 0.8 µM
OVCAR-4
  GI50: 26.3 µM
  LC50: > 100 µM
OVCAR-4; read-out: Log TGI (converted)
  TGI: > 100 µM
NCI/ADR-RES
  GI50: 26.3 µM
  LC50 (concentration killing 50% of cells): > 100 µM
NCI/ADR-RES; read-out: Log TGI (converted)
  TGI: 75.9 µM
SW-620
  GI50: 21.4 µM
SW-620; [5]
  CC50: 77.6 µM
SW-620; read-out: Log TGI (converted)
  TGI: 40.7 µM
A549
  GI50: 19.1 µM
A549; [5]
  CC50: > 100 µM
A549; read-out: Log TGI (converted)
  TGI: 50.1 µM
HL-60
  GI50: 30.9 µM
  LC50: > 100 µM
HL-60; read-out: Log TGI (converted)
  TGI: 61.7 µM
IGROV-1
  GI50: 19.1 µM
IGROV-1; [5]
  CC50: > 100 µM
IGROV-1; read-out: Log TGI (converted)
  TGI: 44.7 µM
MOLT-4
  CC50: > 100 µM
SF-539
  GI50: 19.5 µM
  LC50: 81.3 µM
SF-539; read-out: Log TGI (converted)
  TGI: 39.8 µM
UACC-62
  GI50: 15.5 µM
  LC50 (lethal concentration, 50% cell kill): 57.5 µM
UACC-62; read-out: Log TGI (converted)
  TGI: 29.5 µM
NCI-H460
  GI50: 17.8 µM
NCI-H460; [5]
  CC50: > 100 µM
NCI-H460; read-out: Log TGI (converted)
  TGI: 42.7 µM
OVCAR-5
  GI50: 25.1 µM
  LC50: > 100 µM
OVCAR-5; read-out: Log TGI (converted)
  TGI: 60.3 µM
[3]
  GI50: 27.5 µM
[3]; [5]
  CC50: > 100 µM
[3]; read-out: Log TGI (converted)
  TGI: > 100 µM
NCI-H23
  GI50: 22.4 µM
NCI-H23; [5]
  CC50: > 100 µM
NCI-H23; read-out: Log TGI (converted)
  TGI: 49 µM
LOX IMVI
  GI50: 16.6 µM
  LC50: 63.1 µM
LOX IMVI; read-out: Log TGI (converted)
  TGI: 32.4 µM
MDA-MB-435
  GI50: 20.9 µM
  LC50: > 100 µM
MDA-MB-435; read-out: Log TGI (converted)
  TGI: 57.5 µM
[4]
  inhibition: 48%
TK-10
  GI50: 30.2 µM
  LC50: > 100 µM
TK-10; read-out: Log TGI (converted)
  TGI: > 100 µM
U-251
  GI50: 16.2 µM
  LC50: 95.5 µM
U-251; read-out: Log TGI (converted)
  TGI: 38.9 µM
